The results in this text go back to ChEMBL document CHEMBL1142048, “Design, synthesis and structure-activity relationship studies of hexahydropyrazinoquinolines as a novel class of potent and selective dopamine receptor 3 (D3) ligands” (Bioorg Med Chem Lett, 2005).

Test [1] can be described thus: Binding affinity for D1-like [3H]-SCH- 23390 receptor was determined using caudate-putamen of adult male Spragueo?=Dawley rats. It counts as tissue-based, Rattus norvegicus. In outline:
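Rat caudate-putamen membranes, adult male Sprague–Dawley. Buffer 50 mM Tris–HCl, 5 mM KCl, 2 mM MgCl2, 2 mM CaCl2, pH 7.4 at 23 °C. [3H]SCH 23390 0.3 nM, with nonspecific binding defined by 1 μM (+)-butaclamol. Compounds were dissolved in 100% EtOH up to 5 mM (stock).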

A short description of test [2]: Binding affinity for D2-like [3H]spiperone receptor was determined using caudate-putamen of adult male Spragueo?=Dawley rats. It is filed as tissue-based, Rattus norvegicus. In outline:
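Rat caudate-putamen membranes, adult male Sprague–Dawley. Buffer 50 mM Tris–HCl, 5 mM KCl, 2 mM MgCl2, 2 mM CaCl2, pH 7.4 at 23 °C. [3H]spiperone 0.2 nM, with nonspecific binding defined by 1 μM (+)-butaclamol. Compounds were dissolved in 100% EtOH up to 5 mM (stock). Ki was derived from the radioligand KD.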

The target in the next test is D(3) dopamine receptor (Rattus norvegicus, UniProt P19020). Nature of the test: biochemical.
Chain of D(3) dopamine receptor (P19020 whole entry): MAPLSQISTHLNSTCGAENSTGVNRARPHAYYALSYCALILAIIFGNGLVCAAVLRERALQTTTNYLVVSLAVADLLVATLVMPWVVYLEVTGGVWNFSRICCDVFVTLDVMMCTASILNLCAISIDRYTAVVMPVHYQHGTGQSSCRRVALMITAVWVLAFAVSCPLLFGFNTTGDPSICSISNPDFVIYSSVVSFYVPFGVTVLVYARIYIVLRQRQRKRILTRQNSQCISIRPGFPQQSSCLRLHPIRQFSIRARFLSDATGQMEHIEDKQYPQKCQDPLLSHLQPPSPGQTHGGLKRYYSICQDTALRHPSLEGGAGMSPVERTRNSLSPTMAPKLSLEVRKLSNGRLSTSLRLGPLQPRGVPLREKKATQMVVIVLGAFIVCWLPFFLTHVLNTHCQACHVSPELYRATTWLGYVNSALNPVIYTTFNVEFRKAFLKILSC

In the case of `O=C(CCCCN1CCN2c3ccccc3CCC2C1)c1ccc(F)cc1` (stereo not drawn), the inhibition constant Ki in test [1] worked out at 2.47 µM; in test [2], 0.852 µM; on D(3) dopamine receptor, 0.381 µM.
For `O=C(NCCCCN1CCN2c3ccccc3CCC2C1)c1ccc2ccccc2c1` (stereo not drawn), in that order: 0.791 µM, 1.57 µM and 0.018 µM.
For `COc1ccc2c(c1)N1CCN(CCCCNC(=O)c3ccc4ccccc4c3)CC1CC2` (stereo not drawn), in that order: 5.8 µM, 1.12 µM and 0.045 µM.
Regarding `O=C(NCCN1CCN2c3ccccc3CCC2C1)c1ccc2ccccc2c1` (stereo not drawn), the figures for the Ki (in test [1]; in test [2]; at D(3) dopamine receptor) were 1.22 µM, 1.39 µM and 1.65 µM, respectively.
For the compound `O=C(NCCCN1CCN2c3ccccc3CCC2C1)c1ccc2ccccc2c1` (stereo not drawn), the inhibition constant Ki in test [1] stood at 153 µM; in test [2], 2.44 µM; at D(3) dopamine receptor, 1.54 µM.
`O=C(NCCCN1CCN2c3ccccc3CCC2C1)c1ccc(-c2ccccc2)cc1` (stereo not drawn): the Ki stood at 0.356 µM in test [1], 0.906 µM in test [2] and 2.52 µM on D(3) dopamine receptor.
In the same order, the values of `O=C(CCCN1CCN2c3ccccc3CCC2C1)c1ccc(F)cc1` (stereo not drawn) are 0.904 µM, 0.243 µM and 0.304 µM.
For `O=C(CCN1CCN2c3ccccc3CCC2C1)c1ccc(F)cc1` (stereo not drawn), in that order: 8.89 µM, 3.64 µM and 2.75 µM.
In the same order, the values of `COc1cccc2c1CCC1CN(CCCCNC(=O)c3ccc4ccccc4c3)CCN21` (stereo not drawn) are 4.6 µM, 0.762 µM and 0.0058 µM.
For `COc1ccc2c(c1)CCC1CN(CCCCNC(=O)c3ccc4ccccc4c3)CCN21` (stereo not drawn), the inhibition constant (Ki) was greater than 250 µM in test [1], greater than 250 µM in test [2] and 0.244 µM on D(3) dopamine receptor.
Turning to `COc1cccc2c1N1CCN(CCCCNC(=O)c3ccc4ccccc4c3)CC1CC2` (stereo not drawn), the inhibition constant Ki is 6.05 µM in test [1] and 0.258 µM in test [2].
For `O=C(NCCN1CCN2c3ccccc3CCC2C1)c1ccc(-c2ccccc2)cc1` (stereo not drawn), the Ki is greater than 100 µM in test [1], greater than 100 µM in test [2] and 23 µM on D(3) dopamine receptor.
For the compound `O=C(CN1CCN2c3ccccc3CCC2C1)c1ccc(F)cc1` (stereo not drawn), the Ki in test [1] was 7.95 µM; in test [2] it was 3.89 µM; on D(3) dopamine receptor, 7.49 µM.
Turning to `O=C(NCCCCN1CCN2c3ccccc3CCC2C1)c1ccc(-c2ccccc2)cc1` (stereo not drawn), the values for the Ki (in test [1]; in test [2]; at D(3) dopamine receptor) were 0.258 µM, 0.22 µM and 0.022 µM, respectively.
On to `COc1ccccc1N1CCN(CCCCNC(=O)c2ccc3ccccc3c2)CC1` [BP-897], for which the values for the inhibition constant (Ki) in test [1] and in test [2] were 0.636 µM and 0.162 µM, respectively.

What is called Ki is a measure of affinity in units of concentration, obtained from inhibition or displacement.
